Laboratory results from ChEMBL document CHEMBL4610039, “Design, synthesis and apoptosis-related antiproliferative activities of chelidonine derivatives” (Bioorg Med Chem Lett, 2020).
Calls of active or inactive are those of the source. The calls are words filed in the database; no cut-off is given here.

Columns and labels:
[1] = system: HepG2; experiment: Antiproliferative activity against human HepG2 cells assessed as reduction in cell growth after 72 hrs by MTT assay; type: functional, cell-based; details: HepG2, 72 h
Outline: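 Human HepG2, MCF-7, HCT-116 and K562 tumour cells plus normal L-02 hepatocytes and PBMCs were exposed to compounds for 72 h and growth was read by MTT. 5-Fu served as positive control. IC50 is the concentration inhibiting 50% of cell growth, given as mean ± standard deviation of three independent experiments.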

[2] = system: K562; experiment: Induction of cell cycle arrest in human K562 cells assessed as accumulation at G1 phase at 0.55 uM after 72 hrs by propidium iodide staining based flow cytometry (reference value: 56.13%); type: functional
Outline: (§1)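 For cell cycle, K562 cells were treated 72 h at 0, 0.55, 1.10 or 2.20 μM, with a solvent control. Cells were stained with PI and G1, S and G2/M fractions determined by flow cytometry.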

[3] = system: K562; experiment: Induction of cell cycle arrest in human K562 cells assessed as accumulation at G2/M phase at 1.10 uM after 72 hrs by propidium iodide staining based flow cytometry (reference value: 8.19%); type: functional; outline: as §1
[4] = system: K562; experiment: Induction of apoptosis in human K562 cells assessed as viable cells at 1.10 uM after 48 hrs by annexin V-FITC/propidium iodide staining based flow cytometry (reference value: 96.26%); type: functional; details: K562, 48 h, read-out: Activity
[5] = system: K562; experiment: Induction of apoptosis in human K562 cells assessed as viable cells at 2.20 uM after 48 hrs by annexin V-FITC/propidium iodide staining based flow cytometry (reference value: 96.26%); type: functional; details: K562, 48 h, read-out: Activity
[6] = system: K562; experiment: Induction of apoptosis in human K562 cells assessed as late apoptotic cells at 2.20 uM after 48 hrs by annexin V-FITC/propidium iodide staining based flow cytometry (reference value: 0.73%); type: functional
[7] = system: K562; experiment: Induction of apoptosis in human K562 cells assessed as necrotic cells at 2.20 uM after 48 hrs by annexin V-FITC/propidium iodide staining based flow cytometry (reference value: 0.78%); type: functional
[8] = system: K562; experiment: Induction of mitochondrial membrane potential loss in human K562 cells assessed as cell population with mitochondrial membrane potential collapse at 0.55 uM after 48 hrs by JC1 staining-based flow cytometry analysis (reference value: 7.04%); type: functional
[9] = system: K562; experiment: Induction of mitochondrial membrane potential loss in human K562 cells assessed as cell population with mitochondrial membrane potential collapse at 1.10 uM after 48 hrs by JC1 staining-based flow cytometry analysis (reference value: 7.04%); type: functional
[10] = system: K562; experiment: Induction of mitochondrial membrane potential loss in human K562 cells assessed as cell population with intact mitochondrial membrane potential at 2.20 uM after 48 hrs by JC1 staining-based flow cytometry analysis (reference value: 92.94%); type: functional
[11] = system: K562; experiment: Induction of mitochondrial membrane potential loss in human K562 cells after 48 hrs by JC1 staining-based flow cytometry analysis; type: functional, cell-based
[12] = system: K562; experiment: Induction of apoptosis in human K562 cells assessed as increase in Bad protein expression after 24 hrs by chemiluminescence based protein array analysis; type: functional, cell-based
Outline: (§2)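 K562 cells were treated for 24 h, then proteins were extracted and run on a human apoptosis protein array. Chemiluminescent signals were detected with a digital imaging system.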

[13] = system: K562; experiment: Induction of apoptosis in human K562 cells assessed as reduction in claspin level after 24 hrs by chemiluminescence based protein array analysis; type: functional, cell-based; outline: as §2

Question: With CN1Cc2c(ccc3c2OCO3)[C@H]2[C@@H](OC(=O)CCCC(=O)OCC#CCOc3no[n+]([O-])c3S(=O)(=O)c3ccccc3)Cc3cc4c(cc3[C@H]21)OCO4 as the molecule, how does the IC50 [1] read?
Answer: Its IC50 is 3.91 µM.

Question: And the Activity [2]?
Answer: The Activity was 47.82%.

Question: And the Activity [3]?
Answer: The Activity was 6.69%.

Question: And the viability at 1.1 µM [4]?
Answer: The viability at 1.1 µM was 80.5%.

Question: And the viability at 2.2 µM [5]?
Answer: Its viability at 2.2 µM is 45%.

Question: And the Activity [6]?
Answer: Its Activity is 28.97%.

Question: And the Activity [7]?
Answer: Its Activity is 1.16%.

Question: What about the Activity [8] of the same molecule?
Answer: Its Activity is 19.29%.

Question: What about the Activity [9] of the same molecule?
Answer: Its Activity is 28.66%.

Question: And the Activity [10]?
Answer: The Activity was 48.85%.

Question: What about the Activity [11] of the same molecule?
Answer: Its Activity is “Dose-dependent effect”.

Question: What about the Activity [12] of the same molecule?
Answer: Its Activity is “Active”.

Question: And the Activity [13]?
Answer: The Activity was “Active”.
